PGC1a acetyl inh – inhibitors of PGC1a acetylation signal, primary screen, cell-based, U2OS, AlphaScreen, inhibitor mode; AlphaScreen anti-acetyl-lysine; with virally co-expressed GCN5 acetyltransferase; inhibition, % at 15.6 µM; 350,000 compounds, 0.17% hits; AID 651687, 2012;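 active = every replicate shows inhibition of at least 40%; inconclusive = mean inhibition at least 40% but some replicate below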;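 note: 0% = neutral control wells and 100% = positive control wells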
S100A4 inh HTS – inhibitors of S100A4-myosin IIA peptide binding, primary screen, biochemical, fluorescence polarization, TAMRA-MyoIIA peptide; AID 652163, 2013; inhibition, % at 10.7 µM; 360,000 compounds, 0.14% hits;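 active = mean inhibition of at least 70% across replicates, with every replicate also reaching that level; inconclusive = mean inhibition reaches 70% but some replicates fall short; inactive = mean inhibition below 70%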
Target sequence (P26447 whole entry, looked up): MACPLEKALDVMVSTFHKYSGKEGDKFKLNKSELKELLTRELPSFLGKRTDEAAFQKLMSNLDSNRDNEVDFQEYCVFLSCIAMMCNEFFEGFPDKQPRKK
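Test system: S100A4 monomer protein; Medium: HEPES pH 7.2 with CaCl2, KCl, NaCl, DTT, Triton; Probe or stimulus: TAMRA-labelled myosin IIA heavy-chain peptide probe, 5 nM; Doses: one dose per compound; Times: polarization read 5 min after assay mix addition, stable 5–60 min; Benchmarks: neutral control DMSO, positive control TFP.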
C2C12 statin – suppressors of statin myotoxicity in C2C12 myotubes, primary screen, cell-based, single point, plate reader. C2C12 myotubes + simvastatin, ATP luminescence, 48 h; scaled: DMSO 0, geranylgeraniol control 100. rescue of ATP level, % at 7.49 µM. 330,000 compounds, 0.78% hits. AID 602340, 2012;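 active = mean ATP rescue above about 67%, or every replicate alone reaching that limit, limit read from the data, passing the limit was not always enough; inconclusive = no clear call, values can overlap the other calls; inactive = mean under the limit and some replicate under it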;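 note: myotubes were challenged with 10 µM simvastatin during compound exposure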
SIRT5 block – SIRT5 desuccinylase inhibitors, primary screen, biochemical, fluorescence imaging, single point, set 5 | inhibition, % at 15 µM | 330,000 compounds, 1.1% hits | NAD-dependent protein deacylase sirtuin-5, mitochondrial (Homo sapiens), Q9NXA8 | Purified SirT5, succinyl-peptide AMC, trypsin-coupled fluorescence | AID 652115, 2013; in the data active = inhibition above about 15%; inconclusive = no clear call, values can overlap the other calls
Target sequence (Q9NXA8 whole entry, looked up): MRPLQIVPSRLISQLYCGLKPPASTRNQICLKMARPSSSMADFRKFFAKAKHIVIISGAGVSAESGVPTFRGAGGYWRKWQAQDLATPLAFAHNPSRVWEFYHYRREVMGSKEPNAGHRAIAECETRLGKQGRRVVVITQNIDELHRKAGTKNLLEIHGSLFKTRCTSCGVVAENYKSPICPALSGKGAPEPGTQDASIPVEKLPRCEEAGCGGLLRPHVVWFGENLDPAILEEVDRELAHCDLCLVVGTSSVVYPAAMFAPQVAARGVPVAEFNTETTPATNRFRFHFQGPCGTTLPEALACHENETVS
DENV2 CPE rescue – inhibitors of DENV2 cytopathic effect, primary screen, cell-based, plate reader, single concentration | DENV2-infected cells, cytopathic effect rescue | CPE inhibition, % at 9.99 µM | 350,000 compounds, 1.7% hits; in the data active = CPE inhibition above about 20%, passing the limit was not always enough; inconclusive = no clear call, values can overlap the other calls; tested in BHK-21 cells;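 note: 0% = median of neutral control wells and 100% = median of positive control wells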
* = called active by the depositor; ? = inconclusive; · = no result given; ! = not confirmed by another sample. Rows were chosen to be rich in hits. Some 2.9% of all compounds tested hit in one or more screens of this group.

SMILES	PGC1a acetyl inh	S100A4 inh HTS	C2C12 statin	SIRT5 block	DENV2 CPE rescue
CC(OC(=O)c1ccccc1NS(=O)(=O)c1cccc(N)c1)C(=O)N(C)Cc1ccccc1 (centres undefined)	9	-14	86*	·	-16
O=C(Cc1ccccn1)N1CC(=O)N2[C@H](CO)[C@H](c3ccc(-c4ccccc4)cc3)[C@@H]2C1	-1	9	·	2	-9
CN1C(=O)c2cc(NC(=O)C3CCCCC3)ccc2OC[C@H]2O[C@H](CC(=O)NCCc3ccncc3)CC[C@H]21	4	-5	-24	0	-2
CCOC(=O)C1=C(C)NC(=O)C(C#N)C1c1ccncc1 (centres undefined)	4	-2	8	2	36*
C[C@@H]1CN([C@H](C)CO)C(=O)c2cc(NS(=O)(=O)c3ccc(Cl)cc3)ccc2O[C@@H]1CN(C)Cc1ccc(C(=O)Nc2ccccc2N)cc1	3	6	97*	·	11
COCC(=O)Nc1ccc2c(c1)C(=O)N(C)C[C@H](OC)[C@H](C)CN(C(=O)c1cnccn1)[C@H](C)CO2	2	4	-7	-5	0
O=C(C1CCCCC1)N1C[C@H]2[C@@H](c3ccccc31)[C@H](CO)N2C(=O)Cc1ccccn1	-8	-2	4	16*	5
OC(CNc1nc(C(F)(F)F)nc2ccccc12)c1ccccc1 (centres undefined)	8	-1	-20	-1	-3
CC(C)(C)[C@@H]1C=C(C(=O)Nc2ccccc2)O[C@H](OCc2ccc(CO)cc2)C1	9	98*	15	·	3
C[C@H]1CN([C@@H](C)CO)C(=O)Cc2cc(NC(=O)Nc3cccc4ccccc34)ccc2O[C@H]1CN(C)C	4	64	0	-4	-2
COCC#Cc1ccc2c(c1)O[C@H](CN(C)C(=O)c1ccccc1)[C@H](C)CN([C@@H](C)CO)S2(=O)=O	-3	-55	-7	-2	0
C[C@@H]1CN([C@H](C)CO)C(=O)Cc2cc(NC(=O)CCCCCC(=O)Nc3ccccc3N)ccc2O[C@H]1CN(C)Cc1ccccc1	-12	-8	39	·	?
CCNC(=O)C[C@@H]1CC[C@@H]2[C@H](COc3ccc(NC(=O)C4CCCCC4)cc3C(=O)N2C)O1	-3	53	-28	5	-8
Cc1noc(C)c1NC(=O)N(C)C[C@H]1OCc2cn(nn2)CCCC(=O)N([C@@H](C)CO)C[C@@H]1C	2	-1	-9	16*!	-6
O=C(N/N=C/c1ccc(-c2ccc(S(=O)(=O)Nc3ncccn3)cc2)o1)c1cc2ccccc2cc1O	5	·	16	·	·
c1ccc(CC[C@@H]2CC[C@@H](CCc3ccccc3)N2)cc1	-10	3	47	·	3
O=C(Nc1ccccc1)C1=C[C@H](C2CC2)C[C@H](OCCCCO)O1	8	6	-1	0	24*!
C[C@H](CO)N1C[C@H](C)[C@H](CN(C)C)Oc2ccc(NS(=O)(=O)c3ccc(F)cc3)cc2C1=O	-1	-5	-19	-1	29*
C[C@H](CO)N1C[C@H](C)[C@H](CN(C)Cc2cccnc2)Oc2ncc(C#CC3(O)CCCC3)cc2C1=O	-12	1	3	1	7
Cc1ccc(NC(=O)CN2c3cccc4cccc(c34)S2(=O)=O)cc1	·	9	-4	-3	4
COCC(=O)N1C[C@@H]2[C@H](c3ccccc31)[C@@H](CO)N2C(=O)Nc1ccccc1Cl	-2	-3	16	0	1
COc1ccc(NC(=O)CC2C(=O)N(c3ccccc3)C(=O)N2CCc2cccs2)cc1 (centres undefined)	·	4	·	-4	-8
C=CCOc1ccc(C=NNc2ccc(S(=O)(=O)Nc3ccccc3C(=O)O)cc2[N+](=O)[O-])cc1OC	1	3	2	-7	-10
S=C(NCc1ccc(Cl)cc1)Nc1ccccc1	21	-1	129*	1	-3
COc1ccc(S(=O)(=O)Nc2ccc3c(c2)CC(=O)N([C@@H](C)CO)C[C@@H](C)[C@H](CN(C)CC2CCCCC2)O3)cc1	-12	2	39	24*	-3
SMILES	PGC1a acetyl inh	S100A4 inh HTS	C2C12 statin	SIRT5 block	DENV2 CPE rescue
O=C(Nc1ccc(N2CCOCC2)c(Cl)c1)c1cccnc1	-1	·	92*	·	·
Cc1noc(C)c1NC(=O)Nc1ccc2c(c1)CC(=O)N([C@@H](C)CO)C[C@@H](C)[C@@H](CN(C)C(=O)NC1CCCCC1)O2	2	-3	10	-6	-5
COc1ccccc1N1CCN(Cc2nc3ccsc3c(=O)[nH]2)CC1	4	·	126*	·	·
CNC(=O)c1ccsc1NC(=O)c1ccc(S(=O)(=O)N2CCCc3ccccc32)cc1	-28	-13	76*	4	-6
C[C@@H]1CN([C@H](C)CO)C(=O)Cc2cc(NC(=O)CCCCCC(=O)Nc3ccccc3N)ccc2O[C@H]1CN(C)C(=O)Nc1ccc2c(c1)OCO2	-5	6	-21	3	-1
C[C@@H]1CN([C@@H](C)CO)C(=O)c2cc(NC(=O)CCC(F)(F)F)ccc2O[C@H]1CN(C)C(=O)NC1CCCCC1	1	6	14	-4	-1
O=c1cc(-c2ccncc2)oc2ccccc12	23	·	115*	·	·
Cc1nc2cc(NC(=O)Nc3cccc([N+](=O)[O-])c3)ccc2n1C	-4	0	-26	4	35*
CCNC(=O)Nc1ccc2c(c1)C(=O)N(C)[C@H]1CC[C@H](CC(=O)NCCN3CCCC3)O[C@@H]1CO2	2	·	17	·	-1
Cc1ccc(S(=O)(=O)N2CCN(C(=O)n3ccnc3)CC2)cc1	2	-2	-11	-3	-8
O=C(O)COc1c(Cl)cc(/C=C2\NC(=O)NC2=O)cc1Br	·	2	·	2	-5
